Measurements from different studies.
Each line is one published result; the experiments were not run side by side.
OPRK1: Kappa-type opioid receptor (OPRK1, Homo sapiens, UniProt P41145)

Compound | target | test | conditions | Ki [µM]
Cc1ccc(Cc2ccc3c(c2)CN(C(=O)[C@@H](N)Cc2c(C)cc(O)cc2C)CC3)cc1 | OPRK1 | ligand displacement, radioligand | cell membranes | 0.233
CC(=O)Nc1ccccc1-c1cnc2c(c1)C[C@@]1(OCCCc3ccccc3)[C@H]3Cc4ccc(O)c5c4[C@@]1(CCN3CC1CC1)[C@H]2O5 | OPRK1 | cell-free assay |  | 0.0135
C[C@@H](NC(=O)[C@@H](N)Cc1ccc(O)cc1)C(=O)NCC(=O)N[C@@H](Cc1ccc(Cl)cc1)C(=O)N(C)CCC[C@@]1(c2ccc(F)cc2)OCc2cc(C#N)ccc21 | OPRK1 | cell-free assay |  | 0.043
Fc1ccccc1CC(c1ccccc1)N1CCCC1 (centres unmarked) | OPRK1 | ligand displacement, radioligand |  | 0.642
CC[C@H](C)[C@H](NC(=O)[C@H](CCCNC(=N)N)NC(=O)[C@H](CC(C)C)NC(=O)[C@@H](N)Cc1ccccc1)C(=O)N[C@@H](CCCNC(=N)N)C(=O)N1CCC[C@H]1C(=O)N[C@@H](CCCCN)C(=O)O | OPRK1 | ligand displacement, radioligand |  | > 10
Cc1cc(O)cc(C)c1C[C@H](N)C(=O)N1CCc2ccc(Cc3ccccc3N)cc2C1 | OPRK1 | ligand displacement, radioligand | cell membranes | 0.025
CN[C@]1(c2ccccc2Cl)CCCCC1=O | OPRK1 | ligand displacement, radioligand |  | 8.5
Cc1cc(O)cc(C)c1C[C@H](N)C(=O)N1CCc2ccc(Cc3ccccc3[N+](=O)[O-])cc2C1 | OPRK1 | ligand displacement, radioligand | cell membranes | 0.0026
CCCC[C@@H](NC(=O)[C@@H](N)Cc1ccc(O)cc1)C(=O)NCC(=O)N[C@@H](Cc1ccc(F)cc1)C(=O)N(C)CCC[C@@]1(c2ccc(F)cc2)OCc2cc(C#N)ccc21 | OPRK1 | cell-free assay |  | 0.068
C[C@H]1[C@H]2Cc3ccc(O)cc3[C@]1(C)CCN2CC1CC1 | Kappa-type opioid receptor (OPRK1, Homo sapiens, UniProt P41145, I135L) | cell-free assay |  | 0.00295
COc1ccsc1CNCC[C@@]1(c2ccccn2)CCOC2(CCCC2)C1 | OPRK1 | cell-free assay |  | 2.7
Cc1cc(O)cc(C)c1C[C@H](N)C(=O)N1CCc2ccc(Cc3ccc([N+](=O)[O-])cc3)cc2C1 | OPRK1 | ligand displacement, radioligand | cell membranes | 0.022
Oc1ccc2c3c1O[C@H]1c4ncc(-c5ccccc5)cc4C[C@@]4(OCCCc5cccnc5)[C@@H](C2)N(CC2CC2)CC[C@]314 | OPRK1 | cell-free assay |  | 0.0053
C[C@@H](NC(=O)[C@@H](N)Cc1ccc(O)cc1)C(=O)NCC(=O)N[C@@H](Cc1ccccc1)C(=O)N(C)CCC[C@@]1(c2ccc(F)cc2)OCc2cc(C#N)ccc21 | OPRK1 | cell-free assay |  | 0.086
